Values after ≈ are worked out from the molar mass of the structure shown. Active and inactive are the calls of the source. The calls are words filed in the database; no cut-off is given here.
Assays:
[1] = test system: Respiratory syncytial virus; assay: Antiviral activity against respiratory syncytial virus A2 infected in human Hep2 cells assessed as reduction in virus-induced cytopathic effect after 5 days by MTT assay; type: functional, organism-based; conditions: A2, HEp-2, 120 h
Procedure, shortened: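 HEp2 cells (1.0 × 10⁴/well) infected at low moi (RSV A2 at moi 0.01) and added to serial compound dilutions; incubated 5 days at 37 °C, 5% CO₂. CPE read by MTT (1 mg/ml) metabolism after 2 h incubation.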

[2] = Kinetic solubility in 0.01M HCl buffer at pH 2.0 by nephelometry; type: physicochemical; conditions: read-out: Kinetic_solubility
Procedure, shortened: (§1)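 Compound dissolved in DMSO and added to 0.01 M HCl (pH 2) or pH 6.5 isotonic phosphate buffer, 1% final DMSO. Solubility range determined by nephelometry.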

[3] = Plasma clearance in Sprague-Dawley rat at 5.1 mg/kg, iv; type: ADME, organism-based; design: dose 5.1 mg/kg, route intravenous
[4] = Oral bioavailability in Sprague-Dawley rat at 19 mg/kg; type: ADME, organism-based; conditions: in vivo
Procedure, shortened: (§2)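 Male Sprague Dawley rats, n = 2, oral dose as suspension in hydroxypropylmethylcellulose, in carboxymethylcellulose, or in 0.5% HPMC/0.5% benzyl alcohol/0.4% Tween80. Cmax (µM), T1/2 and F (%) derived from plasma levels.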

[5] = Cmax in Sprague-Dawley rat at 19 mg/kg, po; type: ADME, organism-based; design: dose 19 mg/kg, route oral; conditions: in vivo; procedure, shortened: as §2
[6] = Apparent volume of distribution in Sprague-Dawley rat at 5.1 mg/kg, iv; type: ADME, organism-based; design: dose 5.1 mg/kg, route intravenous; conditions: in vivo, read-out: Vz
[7] = Elimination half life in Sprague-Dawley rat at 19 mg/kg, po; type: ADME, organism-based; design: dose 19 mg/kg, route oral; conditions: in vivo, read-out: beta t1/2 (converted); procedure, shortened: as §2
[8] = Lipophilicity, log D of the compound at pH 7.4 by chromatography; type: physicochemical; conditions: buffer
Procedure, shortened: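 Effective logD measured chromatographically on an LC-ABZ column, octanol-saturated mobile phase at pH 7.4.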

[9] = test system: Respiratory syncytial virus; assay: Antiviral activity against respiratory syncytial virus B1 infected in human Hep2 cells assessed as reduction in virus-induced cytopathic effect after 5 days by MTT assay; type: functional, organism-based; conditions: B1, HEp-2, 120 h
[10] = test system: Respiratory syncytial virus; assay: Antiviral activity against respiratory syncytial virus Long infected in human Hep2 cells assessed as reduction in virus-induced cytopathic effect after 5 days by MTT assay; type: functional, organism-based; conditions: HEp-2, 120 h
[11] = Kinetic solubility in isotonic phosphate buffer at pH 6.5 by nephelometry; type: physicochemical; conditions: read-out: Kinetic_solubility; procedure, shortened: as §1
[12] = Elimination half life in Sprague-Dawley rat at 5.1 mg/kg, iv; type: ADME, organism-based; design: dose 5.1 mg/kg, route intravenous; conditions: in vivo, read-out: beta t1/2 (converted)
[13] = Total clearance in Sprague-Dawley rat at 3.1 mg/kg, iv; type: ADME, organism-based; design: dose 3.1 mg/kg, route intravenous; conditions: in vivo
Procedure, shortened: (§3)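 Male Sprague Dawley rats given one IV dose. 3.1 mg/kg: n = 1, in 40% propylene glycol, 10% ethanol and 0.4% Tween80 in water. 2.1 mg/kg: n = 2, in 20 mM citrate (pH 2.6) with 5% glucose and 10% DMSO. Total clearance, Vz and T1/2 derived from plasma levels.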

[14] = Elimination half life in Sprague-Dawley rat at 3.1 mg/kg, iv; type: ADME, organism-based; design: dose 3.1 mg/kg, route intravenous; conditions: in vivo, read-out: beta t1/2 (converted); procedure, shortened: as §3
[15] = Apparent volume of distribution in Sprague-Dawley rat at 3.1 mg/kg, iv; type: ADME, organism-based; design: dose 3.1 mg/kg, route intravenous; conditions: in vivo, read-out: Vz; procedure, shortened: as §3
[16] = Oral bioavailability in Sprague-Dawley rat at 18 mg/kg; type: ADME, organism-based; conditions: in vivo
Procedure, shortened: (§4)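 Male Sprague Dawley rats, n = 2, oral dose as suspension with carboxymethylcellulose. Cmax (µM), T1/2 and F (%) derived from plasma levels.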

[17] = Cmax in Sprague-Dawley rat at 18 mg/kg, po; type: ADME, organism-based; design: dose 18 mg/kg, route oral; conditions: in vivo; procedure, shortened: as §4
[18] = Half life in Sprague-Dawley rat at 18 mg/kg, po; type: ADME, organism-based; design: dose 18 mg/kg, route oral; conditions: in vivo; procedure, shortened: as §4
[19] = Cytotoxicity against human Hep2 cells assessed as reduction in cell viability after 5 days by MTT assay; type: cell-based, HEp-2
Procedure, shortened: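 Uninfected HEp2 cells (1.0 × 10⁴/well) exposed to serial compound dilutions for 5 days at 37 °C, 5% CO₂. Viability read by MTT (1 mg/ml) metabolism after 2 h incubation.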

[20] = Cmax in Sprague-Dawley rat at 20 mg/kg, po; type: ADME, organism-based; design: dose 20 mg/kg, route oral; conditions: in vivo; procedure, shortened: as §2
[21] = Plasma clearance in Sprague-Dawley rat at 1.1 mg/kg, iv; type: ADME, organism-based; design: dose 1.1 mg/kg, route intravenous
[22] = test system: Respiratory syncytial virus; assay: Potency shift index, ratio of EC50 for respiratory syncytial virus A2 infected in human Hep2 in presence of 1.5 mg/mL Alpha-1-acid glycoprotein to EC50 for respiratory syncytial virus A2 infected in human Hep2 in absence of Alpha-1-acid glycoprotein; type: functional
[23] = Elimination half life in Sprague-Dawley rat at 1.1 mg/kg, iv; type: ADME, organism-based; design: dose 1.1 mg/kg, route intravenous; conditions: in vivo, read-out: beta t1/2 (converted)
[24] = Oral bioavailability in Sprague-Dawley rat at 20 mg/kg; type: ADME, organism-based; conditions: in vivo; procedure, shortened: as §2
[25] = Elimination half life in Sprague-Dawley rat at 20 mg/kg, po; type: ADME, organism-based; design: dose 20 mg/kg, route oral; conditions: in vivo, read-out: beta t1/2 (converted); procedure, shortened: as §2
[26] = Apparent volume of distribution in Sprague-Dawley rat at 1.1 mg/kg, iv; type: ADME, organism-based; design: dose 1.1 mg/kg, route intravenous; conditions: in vivo, read-out: Vz
[27] = Plasma clearance in Sprague-Dawley rat at 0.9 mg/kg, iv; type: ADME, organism-based; design: dose 0.9 mg/kg, route intravenous
[28] = Drug metabolism in iv dosed Sprague-Dawley rat urine assessed as formation of pyridine N-oxides level; type: ADME, organism-based; conditions: in vivo
Plasma [29] = assay: Drug metabolism in iv dosed Sprague-Dawley rat plasma assessed as formation of pyridine N-oxides level; type: ADME, organism-based; conditions: in vivo
[30] = Drug metabolism in orally dosed Sprague-Dawley rat urine assessed as formation of pyridine N-oxides level; type: ADME, organism-based; conditions: in vivo, po
[31] = Elimination half life in Sprague-Dawley rat at 0.9 mg/kg, iv; type: ADME, organism-based; design: dose 0.9 mg/kg, route intravenous; conditions: in vivo, read-out: beta t1/2 (converted)
Plasma [32] = assay: Drug metabolism in orally dosed Sprague-Dawley rat plasma assessed as formation of pyridine N-oxides level; type: ADME, organism-based; conditions: in vivo, po
[33] = Apparent volume of distribution in Sprague-Dawley rat at 0.9 mg/kg, iv; type: ADME, organism-based; design: dose 0.9 mg/kg, route intravenous; conditions: in vivo, read-out: Vz
[34] = Elimination half life in Sprague-Dawley rat at 2.1 mg/kg, iv; type: ADME, organism-based; design: dose 2.1 mg/kg, route intravenous; conditions: in vivo, read-out: beta t1/2 (converted); procedure, shortened: as §3
[35] = Half life in Sprague-Dawley rat at 21 mg/kg, po; type: ADME, organism-based; design: dose 21 mg/kg, route oral; conditions: in vivo; procedure, shortened: as §4
[36] = Cmax in Sprague-Dawley rat at 21 mg/kg, po; type: ADME, organism-based; design: dose 21 mg/kg, route oral; conditions: in vivo; procedure, shortened: as §4
[37] = Total clearance in Sprague-Dawley rat at 2.1 mg/kg, iv; type: ADME, organism-based; design: dose 2.1 mg/kg, route intravenous; conditions: in vivo; procedure, shortened: as §3
[38] = Apparent volume of distribution in Sprague-Dawley rat at 2.1 mg/kg, iv; type: ADME, organism-based; design: dose 2.1 mg/kg, route intravenous; conditions: in vivo, read-out: Vz; procedure, shortened: as §3
[39] = Oral bioavailability in Sprague-Dawley rat at 21 mg/kg; type: ADME, organism-based; conditions: in vivo; procedure, shortened: as §4
[40] = test system: Respiratory syncytial virus; assay: Resistance index, ratio of EC50 for drug resistant respiratory syncytial virus B1 expressing F protein L141F mutant to EC50 for wild type Respiratory syncytial virus B1; type: functional
[41] = Oral bioavailability in dog; type: ADME, organism-based, Canis lupus familiaris; conditions: in vivo
[42] = Elimination half life in Sprague-Dawley rat at 8.8 mg/kg, iv; type: ADME, organism-based; design: dose 8.8 mg/kg, route intravenous; conditions: in vivo, read-out: beta t1/2 (converted)
[43] = test system: Respiratory syncytial virus; assay: Antiviral activity against respiratory syncytial virus A2 by yield reduction assay; type: functional, organism-based
[44] = test system: Respiratory syncytial virus; assay: Antiviral activity against respiratory syncytial virus A2 by plaque reduction assay; type: functional, organism-based
[45] = Plasma clearance in Sprague-Dawley rat at 8.8 mg/kg, iv; type: ADME, organism-based; design: dose 8.8 mg/kg, route intravenous
[46] = Apparent volume of distribution in Sprague-Dawley rat at 8.8 mg/kg, iv; type: ADME, organism-based; design: dose 8.8 mg/kg, route intravenous; conditions: in vivo, read-out: Vz
[47] = test system: Respiratory syncytial virus; assay: Resistance index, ratio of EC50 for drug resistant respiratory syncytial virus Long expressing F protein Q494L mutant to EC50 for wild type Respiratory syncytial virus Long
[48] = test system: Respiratory syncytial virus; assay: Antiviral activity against respiratory syncytial virus A2 assessed as inhibition of early virus replication cycle by time of addition assay; type: functional, organism-based
[49] = test system: Respiratory syncytial virus; assay: Resistance index, ratio of EC50 for VP-14637 resistant respiratory syncytial virus Long expressing F protein D489Y mutant to EC50 for wild type Respiratory syncytial virus Long

O=C(c1ccc(F)nc1)N1CCN2C(=O)c3ccncc3[C@]12c1ccc(Cl)cc1
EC50 [1]: 75 nM
solubility kinetic [2]: > 100 µg/mL
clearance [3]: 4.3 mL/min/kg
bioavailability [4]: 75%
Cmax [5]: 8.8 µM
Vd [6]: 3.8 L/kg
half-life [7]: 9.3 h
chromatographic logD [8]: 2.7
EC50 [9]: 290 nM
EC50 [10]: 130 nM
solubility kinetic [11]: 25 µg/mL (≈ 61.2 µM)
half-life [12]: 11 h

Cn1cc(C(=O)N2CCN3C(=O)c4cc[n+]([O-])cc4[C@@]32c2ccc(Cl)cc2)c(C(F)(F)F)n1
EC50 [1]: 10 nM
clearance [13]: 2.2 mL/min/kg
half-life [14]: 11 h
Vd [15]: 2.1 L/kg
bioavailability [16]: 57%
Cmax [17]: 9.3 µM
half-life [18]: 11 h
CC50 at 120 h [19]: > 5000 nM

O=C(c1ccco1)N1CCN2C(=O)c3ccncc3C12c1ccc(Cl)cc1 (racemic)
EC50 [1]: 120 nM
solubility kinetic [2]: 50 µg/mL (≈ 132 µM)
Cmax [20]: 0.44 µM
clearance [21]: 79 mL/min/kg
Ratio EC50 [22]: 3.6
half-life [23]: 2.4 h
chromatographic logD [8]: 2.8
bioavailability [24]: 21%
half-life [25]: 2.8 h
EC50 [9]: 170 nM
EC50 [10]: 370 nM
solubility kinetic [11]: > 100 µg/mL
Vd [26]: 8.7 L/kg
CC50 at 120 h [19]: > 19000 nM

Cn1cc(C(=O)N2CCN3C(=O)c4ccncc4C32c2ccc(Cl)cc2)c(C(F)(F)F)n1 (racemic)
EC50 [1]: 31 nM
bioavailability [4]: 38%
Cmax [5]: 3.6 µM
clearance [27]: 4 mL/min/kg
Drug metabolism [28]: metabolite_detected
Drug metabolism (Plasma [29]): metabolite_detected
Ratio EC50 [22]: 4.3
half-life [7]: 7.1 h
Drug metabolism [30]: metabolite_detected
half-life [31]: 5.6 h
Drug metabolism (Plasma [32]): metabolite_detected
Vd [33]: 1.9 L/kg
CC50 at 120 h [19]: > 16000 nM

O=C(c1ccc(F)nc1)N1CCN2C(=O)c3cc[n+]([O-])cc3C12c1ccc(Cl)cc1 (racemic)
EC50 [1]: 150 nM
half-life [34]: 1.7 h
half-life [35]: 20 h
Cmax [36]: 2.5 µM
clearance [37]: 7.9 mL/min/kg
Vd [38]: 1.2 L/kg
bioavailability [39]: 85%
CC50 at 120 h [19]: > 17000 nM

O=C(c1cccnc1)N1CCN2C(=O)c3ccncc3[C@]12c1ccc(Cl)cc1 [BTA-9881]
EC50 [1]: 48 nM
solubility kinetic [2]: > 100 µg/mL
bioavailability [4]: 100%
Cmax [5]: 23 µM
Ratio EC50 [40]: >100
bioavailability [41]: 100%
half-life [42]: 4.5 h
Activity [43]: Active
half-life [7]: 4.5 h
Activity [44]: Active
chromatographic logD [8]: 2.1
clearance [45]: 4.5 mL/min/kg
Vd [46]: 1.7 L/kg
EC50 [9]: 160 nM
Ratio EC50 [47]: 40
EC50 [10]: 59 nM
solubility kinetic [11]: 50 µg/mL (≈ 128 µM)
Activity [48]: Active
Ratio EC50 [49]: >1800
